Assays:
[1] = Drug metabolism in human liver S9 fraction assessed as compound remaining at 1 uM after 30 mins by HPLC/MS/MS analysis relative to control; assay type: ADME, subcellular; conditions: read-out: Stability
In short: (§1)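 Test compound at 1 µM final, incubated 30 min at 37 °C in serum, or in S9 mix (50 mM potassium phosphate pH 7.4, 3 mM NADPH, 1 mg protein/mL pooled male SD rat or human liver S9). Preincubated 5 min at 37 °C, compound added in acetonitrile–water (1:1), stopped with ice-cold acetonitrile, centrifuged, filtered, parent and carboxylate hydrolysate quantified by HPLC-MS/MS.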

[2] = Drug metabolism in Sprague-Dawley rat liver S9 fraction assessed as 2-(3-aminopiperidin-1-yl)-3-(2-chlorobenzyl)-5-methyl-4-oxo-4,5-dihydro-3H-imidazo[4,5-c]quinoline-7-carboxylic acid formation at 1 uM after 30 mins by HPLC/MS/MS analysis relative to control; assay type: ADME, subcellular; conditions: s9, 0.5 h; in short: as §1
[3] = Drug metabolism in human liver S9 fraction assessed as metabolite 3 formation at 1 uM after 30 mins by HPLC/MS/MS analysis relative to control; assay type: ADME, subcellular; conditions: s9, 0.5 h; in short: as §1
[4] = Drug metabolism in rat serum assessed as compound remaining at 1 uM after 30 mins by HPLC/MS/MS analysis relative to control; assay type: ADME, cell-free; conditions: read-out: Stability; in short: as §1
[5] = Permeability of the compound at pH 5 by PAMPA; assay type: ADME; conditions: read-out: permeability
[6] = Plasma concentration in rat at 10 mg/kg, po after 6 hrs; assay type: ADME, organism-based; set-up: dose 10 mg/kg, route oral
In short: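 Rats dosed orally with prodrug; plasma levels of prodrug and carboxylate active metabolite measured over time, limit of quantification 1.0 ng/mL.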

Rattus norvegicus [7] = assay: Oral bioavailability in rat assessed as 2-(3-aminopiperidin-1-yl)-3-(2-chlorobenzyl)-5-methyl-4-oxo-4,5-dihydro-3H-imidazo[4,5-c]quinoline-7-carboxylic acid level at 10 mg/kg; assay type: ADME, organism-based; conditions: in vivo
Serum [8] = assay: Drug metabolism in rat serum assessed as 2-(3-aminopiperidin-1-yl)-3-(2-chlorobenzyl)-5-methyl-4-oxo-4,5-dihydro-3H-imidazo[4,5-c]quinoline-7-carboxylic acid formation at 1 uM after 30 mins by HPLC/MS/MS analysis relative to control; assay type: ADME, cell-free; conditions: 0.5 h; in short: as §1
[9] = Drug metabolism in human serum assessed as compound remaining at 1 uM after 30 mins by HPLC/MS/MS analysis relative to control; assay type: ADME, cell-free; conditions: read-out: Stability; in short: as §1
[10] = Drug metabolism in Sprague-Dawley rat liver S9 fraction assessed as compound remaining at 1 uM after 30 mins by HPLC/MS/MS analysis relative to control; assay type: ADME, subcellular; conditions: read-out: Stability; in short: as §1
[11] = Permeability of the compound at pH 7.4 by PAMPA; assay type: ADME; conditions: read-out: permeability
Serum [12] = assay: Drug metabolism in human serum assessed as 2-(3-aminopiperidin-1-yl)-3-(2-chlorobenzyl)-5-methyl-4-oxo-4,5-dihydro-3H-imidazo[4,5-c]quinoline-7-carboxylic acid formation at 1 uM after 30 mins by HPLC/MS/MS analysis relative to control; assay type: ADME, cell-free; conditions: 0.5 h; in short: as §1
[13] = AUC in rat at 3 mg/kg, iv; assay type: ADME, organism-based; set-up: dose 3 mg/kg, route intravenous; conditions: plasma
Liver microsome [14] = assay: Clearance in human liver microsomes assessed per mg protein
Liver microsome [15] = assay: Clearance in Sprague-Dawley rat liver microsomes assessed per mg protein
[16] = Volume of distribution at steady state in rat at 3 mg/kg, iv; assay type: ADME, organism-based; set-up: route intravenous, dose 3 mg/kg; conditions: in vivo, read-out: Vdss
[17] = Half life in rat at 3 mg/kg, iv; assay type: ADME, organism-based; set-up: dose 3 mg/kg, route intravenous; conditions: in vivo
[18] = Clearance in rat at 3 mg/kg, iv; assay type: ADME, organism-based; set-up: dose 3 mg/kg, route intravenous; conditions: in vivo
[19] = Volume of distribution at steady state in rat at 1 mg/kg, iv; assay type: ADME, organism-based; set-up: dose 1 mg/kg, route intravenous; conditions: in vivo, read-out: Vdss
[20] = Clearance in rat at 1 mg/kg, iv; assay type: ADME, organism-based; set-up: dose 1 mg/kg, route intravenous; conditions: in vivo
[21] = Half life in rat at 1 mg/kg, iv; assay type: ADME, organism-based; set-up: dose 1 mg/kg, route intravenous; conditions: in vivo
[22] = AUC in rat at 1 mg/kg, iv; assay type: ADME, organism-based; set-up: dose 1 mg/kg, route intravenous; conditions: plasma
[23] = Drug metabolism in Sprague-Dawley rat liver S9 fraction assessed as 2-(3-aminopiperidin-1-yl)-3-(2-chlorobenzyl)-5-methyl-4-oxo-4,5-dihydro-3H-imidazo[4,5-c]quinoline-8-carboxylic acid formation at 1 uM after 30 mins by HPLC/MS/MS analysis relative to control; assay type: ADME, subcellular; conditions: s9, 0.5 h; in short: as §1
[24] = Drug metabolism in human liver S9 fraction assessed as 2-(3-aminopiperidin-1-yl)-3-(2-chlorobenzyl)-5-methyl-4-oxo-4,5-dihydro-3H-imidazo[4,5-c]quinoline-8-carboxylic acid formation at 1 uM after 30 mins by HPLC/MS/MS analysis relative to control; assay type: ADME, subcellular; conditions: s9, 0.5 h; in short: as §1
Serum [25] = assay: Drug metabolism in human serum assessed as 2-(3-aminopiperidin-1-yl)-3-(2-chlorobenzyl)-5-methyl-4-oxo-4,5-dihydro-3H-imidazo[4,5-c]quinoline-8-carboxylic acid formation at 1 uM after 30 mins by HPLC/MS/MS analysis relative to control; assay type: ADME, cell-free; conditions: 0.5 h; in short: as §1
Serum [26] = assay: Drug metabolism in rat serum assessed as 2-(3-aminopiperidin-1-yl)-3-(2-chlorobenzyl)-5-methyl-4-oxo-4,5-dihydro-3H-imidazo[4,5-c]quinoline-8-carboxylic acid formation at 1 uM after 30 mins by HPLC/MS/MS analysis relative to control; assay type: ADME, cell-free; conditions: 0.5 h; in short: as §1
Rattus norvegicus [27] = assay: Oral bioavailability in rat assessed as 2-(3-aminopiperidin-1-yl)-3-(2-chlorobenzyl)-5-methyl-4-oxo-4,5-dihydro-3H-imidazo[4,5-c]quinoline-7-carboxylic acid level at 20 mg/kg; assay type: ADME, organism-based; conditions: in vivo
[28] = Solubility of the compound at pH 2.5; assay type: physicochemical; conditions: buffer
Rattus norvegicus [29] = assay: AUC in rat assessed as 2-(3-aminopiperidin-1-yl)-3-(2-chlorobenzyl)-5-methyl-4-oxo-4,5-dihydro-3H-imidazo[4,5-c]quinoline-7-carboxylic acid level at 20 mg/kg, po; assay type: ADME, organism-based, Plasma; set-up: dose 20 mg/kg, route oral; conditions: in vivo
Rattus norvegicus [30] = assay: Cmax in rat assessed as 2-(3-aminopiperidin-1-yl)-3-(2-chlorobenzyl)-5-methyl-4-oxo-4,5-dihydro-3H-imidazo[4,5-c]quinoline-7-carboxylic acid level at 20 mg/kg, po; assay type: ADME, organism-based; set-up: dose 20 mg/kg, route oral; conditions: in vivo
[31] = Solubility of the compound at pH 7.4; assay type: physicochemical; conditions: buffer
Rattus norvegicus [32] = assay: Tmax in rat assessed as 2-(3-aminopiperidin-1-yl)-3-(2-chlorobenzyl)-5-methyl-4-oxo-4,5-dihydro-3H-imidazo[4,5-c]quinoline-7-carboxylic acid level at 20 mg/kg, po; assay type: ADME, organism-based; set-up: dose 20 mg/kg, route oral; conditions: in vivo
[33] = Solubility of the compound at pH 5.5; assay type: physicochemical; conditions: buffer

| SMILES | remaining at 0.5 h, 1 µM [1] [%] | remaining at 0.5 h, 1 µM [4] [%] | Papp [5] [×10⁻⁶ cm/s] | remaining at 0.5 h, 1 µM [9] [%] | remaining at 0.5 h, 1 µM [10] [%] | Papp [11] [×10⁻⁶ cm/s] | Drug metabolism [23] | Drug metabolism (Serum [25]) | Drug metabolism (Serum [26]) | further results |
| --- | --- | --- | --- | --- | --- | --- | --- | --- | --- | --- |
| COC(=O)c1ccc2c3nc(N4CCC[C@@H](N)C4)n(Cc4ccccc4Cl)c3c(=O)n(C)c2c1.Cl | > 99 | 8.4 | 36.2 | 92 | 70 | 41.4 |  |  |  | Drug metabolism [2]: metabolite_detected; Drug metabolism [3]: metabolite_detected; concentration at 6 h [6]: < 1 ng/mL; F (Rattus norvegicus [7]): 90%; Drug metabolism (Serum [8]): metabolite_detected; Drug metabolism (Serum [12]): metabolite_detected |
| Cn1c(=O)c2c(nc(N3CCC[C@@H](N)C3)n2Cc2ccccc2Cl)c2ccc(C(=O)O)cc21 |  |  | < 0.1 |  |  | < 0.1 |  |  |  | AUC [13]: 276 ng·h/mL; CLH (Liver microsome [14]): < 10 µL/min/mg; CLH (Liver microsome [15]): < 10 µL/min/mg; Vd [16]: 4.5 L/kg; half-life [17]: 36 min; clearance [18]: 181 mL/min/kg |
| Cn1c(=O)c2c(nc(N3CCC[C@@H](N)C3)n2Cc2cc(F)ccc2Cl)c2cc(C(=O)O)ccc21 |  |  |  |  |  |  |  |  |  | Vd [19]: 7.1 L/kg; CLH (Liver microsome [14]): < 10 µL/min/mg; CLH (Liver microsome [15]): < 10 µL/min/mg; clearance [20]: 222 mL/min/kg; half-life [21]: 78 min; AUC [22]: 75.3 ng·h/mL |
| Cl.Cn1c(=O)c2c(nc(N3CCC[C@@H](N)C3)n2Cc2ccccc2Cl)c2cc(C(=O)OCCCN3CCOCC3)ccc21 | 48 | 76 | < 0.1 | 7 | 78 | 3.4 | metabolite_detected | metabolite_detected | metabolite_detected | Drug metabolism [24]: metabolite_detected |
| Cl.Cn1c(=O)c2c(nc(N3CCC[C@@H](N)C3)n2Cc2ccccc2Cl)c2cc(C(=O)OCCN3CCOCC3)ccc21 | 37 | 50 | 0.9 | 6.8 | > 99 | 7.1 | metabolite_detected | metabolite_detected | metabolite_detected | Drug metabolism [24]: metabolite_detected |
| C[C@@H]1CN(CCOC(=O)c2ccc3c(c2)c2nc(N4CCC[C@@H](N)C4)n(Cc4ccccc4Cl)c2c(=O)n3C)C[C@H](C)O1.Cl | 22 | 92 | 10.1 | < 0.5 | 30 | 18 | metabolite_detected | metabolite_detected | metabolite_detected |  |
| Cc1oc(=O)oc1COC(=O)c1ccc2c3nc(N4CCC[C@@H](N)C4)n(Cc4ccccc4Cl)c3c(=O)n(C)c2c1.Cl | 17 | < 0.5 | 12.5 | < 0.5 | 1 | 14.2 |  |  |  | F (Rattus norvegicus [27]): 4%; Drug metabolism [2]: metabolite_detected; solubility [28]: 54 µg/mL; Drug metabolism [3]: metabolite_detected; AUC (Rattus norvegicus [29]): 61.9 ng·h/mL; Cmax (Rattus norvegicus [30]): 81.7 ng/mL; solubility [31]: 2 µg/mL; Drug metabolism (Serum [8]): metabolite_detected; Tmax (Rattus norvegicus [32]): 15 min; solubility [33]: 2 µg/mL; Drug metabolism (Serum [12]): metabolite_detected |
